Blank lines part the entries; values can stand above or below the molecule they belong to. Active and inactive are the calls of the source. No cut-off for these calls is given here.
Experiments:
Calf thymus DNA [1] = test: Binding affinity to calf thymus DNA assessed as fold change in fluorescence quenching of 3-bromo-2-(4-carbamimidoylphenyl)-1H-indole-6-carboxamidine; assay type: nucleic-acid assay; conditions: Bos taurus
[2] = Drug localization in nucleus of human MCF7 cells assessed as increase in cyan fluorescence of 3-bromo-2-(4-carbamimidoylphenyl)-1H-indole-6-carboxamidine excitation at 3 uM incubated for 1 hr in dark by DAPI filter based analysis; assay type: ADME, subcellular; conditions: mcf7, 1 h
[3] = (§1) Stability of compound in human HeLa cells assessed as esterase-mediated 3-bromo-2-(4-carbamimidoylphenyl)-1H-indole-6-carboxamidine release by measuring cyan fluorescence at 2 uM incubated for 1 hr followed by compound washout and further incubated for 1 hr on heated microscopic stage by DAPI filter based fluorescence analysis; assay type: ADME, cell-based
Procedure, shortened: (§2)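 Cells incubated with compound (2 μM) for 1 h, washed once with PBS, then kept a further 1 h in the dark on a heated microscope stage. Nuclear cyan fluorescence imaged with the DAPI filter set at 0 h and 2 h time points.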

[4] = as §1, with “A549” for “HeLa”; assay type: ADME, cell-based; conditions: a549, 1 h; procedure, shortened: as §2
[5] = Photorelease ability in PBS at pH 7.4 assessed as 3-bromo-2-(4-carbamimidoylphenyl)-1H-indole-6-carboxamidine release by measuring change in emission spectra at 1 uM incubated in presence of CT-DNA and irradiated with 3.1 J/cm^2 mercury lamp light for 20 mins; assay type: functional
MCF7 [6] = test: Induction of ROS production in human MCF7 cells at 2 uM incubated for 1 hr in dark followed by irradiation with 480 nm 2.3 J/cm^2 light for 15 mins with 8 J/cm^2 UV irradiation for 5 mins by DCFH2-DA probe based analysis; assay type: functional, cell-based; conditions: time 80.0 min
Procedure, shortened: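 MCF7 cells incubated with compound (2 μM) 1 h in the dark, washed, loaded with 10 μM DCFH2DA for 30 min, washed. DCF green fluorescence imaged after 480 nm illumination (15 min, 2.3 J cm⁻²), then after added 365 nm UV (5 min, 8.0 J cm⁻²). Mean fluorescence intensity quantified.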

MCF7 [7] = test: Photorelease activity in human MCF7 cells assessed as 3-bromo-2-(4-carbamimidoylphenyl)-1H-indole-6-carboxamidine release by measuring bright cyan fluorescence in nucleus at 3 uM incubated for 1 hr followed by illumination with 1.6 J/cm^2 for 10 mins by DAPI filter based analysis; assay type: ADME, cell-based; conditions: mcf7, 1.167 h, time 70 min
Procedure, shortened: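 MCF7 cells given compound (3 μM) for 1 h, washed once with PBS, imaged. DAPI filter set (ex 350–405, em 415–470 nm) used for Br-DAPI cyan signal; EGFP filter set (ex 450–495, em 500–550 nm) used for WinterGreen green signal. Cells imaged dark, then after 480 nm illumination (10 min, 1.6 J cm⁻²).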

MCF7 [8] = test: Photocytotoxicity against human MCF7 cells assessed as reduction in cell viability incubated for 1 hr followed by washout and irradiation with 480 nm 2.3 J/cm^2 light for 15 mins with 8 J/cm^2 UV irradiation for 5 mins and measured after 24 hrs by MTT assay; assay type: functional; conditions: MCF7, light or radiation study
Procedure, shortened: (§3)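 Cells (MCF7, A549, HeLa) incubated 1 h with compound (BB probes 0–32 μM, Br-DAPI 0–64 μM) and washed once. Light arms: 480 nm (15 min, 2.3 J cm⁻²) with or without UV (5 min, 8.0 J cm⁻²), or UV only; dark controls unilluminated. Cells kept overnight in growth medium, then MTT read 24 h post-treatment. CC50 taken relative to untreated cells. n = 3.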

Calf thymus DNA [9] = test: Binding affinity to calf thymus DNA assessed as dissociation constant by fluorescence based analysis; assay type: nucleic-acid assay, Bos taurus
Procedure, shortened: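 Fluorescence titration: compound at 20 μM in PBS pH 7.4, calf thymus DNA added in 10 μM steps until emission plateaued (~60 μM). Excitation 345 nm, emission 350–650 nm. KD obtained by fitting a one-site total saturation binding model (nonspecific binding proportional to ligand). Triplicate independent samples.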

[10] = Photorelease activity in PBS at pH 7.4 assessed as wintergreen release at 50 uM in presence of CT-DNA illuminated with 3.1 J/cm^2 480 nm illumination for 20 mins by RP-HPLC analysis; assay type: functional
Procedure, shortened: (§4)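 Samples at 50 μM in PBS pH 7.4 were either kept 3 h at 37 °C in the dark or illuminated 20 min at 480 nm (450–495 nm filter, 3.1 J cm⁻²). Analysed by RP-HPLC on a C18 analytical column with absorbance at 345 nm; retention times recorded. n = 2 independent samples.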

MCF7 [11] = test: Photocytotoxicity against human MCF7 cells assessed as reduction in cell viability incubated for 1 hr under dark condition followed by washout and measured after 24 hrs by MTT assay; assay type: functional; procedure, shortened: as §3
[12] = Photorelease activity in PBS at pH 7.4 assessed as 3-bromo-2-(4-carbamimidoylphenyl)-1H-indole-6-carboxamidine release by measuring time at when peak observed at 50 uM in presence of CT-DNA illuminated with 3.1 J/cm^2 480 nm illumination for 20 mins by RP-HPLC analysis; assay type: functional; procedure, shortened: as §4
[13] = as §1, with “MCF7” for “HeLa”; assay type: ADME, cell-based; conditions: mcf7, 1 h; procedure, shortened: as §2
[14] = Photorelease activity in PBS at pH 7.4 assessed as 3-bromo-2-(4-carbamimidoylphenyl)-1H-indole-6-carboxamidine release by measuring increase in fluorescence intensity at 50 uM in presence of CT-DNA incubated for 3 hrs under dark condition by RP-HPLC analysis; assay type: functional; procedure, shortened: as §4
MCF7 [15] = test: Photocytotoxicity against human MCF7 cells assessed as reduction in cell viability incubated for 1 hr followed by washout and irradiation with 480 nm 2.3 J/cm^2 light for 15 mins and measured after 24 hrs by MTT assay; assay type: functional; conditions: MCF7, light or radiation study; procedure, shortened: as §3
[16] = Induction of ROS production in PBS at pH 7.4 at 1 uM irradiated with 480 nm 2.3 J/cm^2 light for 15 mins with 2-photon irradiation by DCFH2-DA probe based analysis; assay type: functional
[17] = Aqueous stability of the compound in PBS at pH 7.4 assessed as hydrolysis of carbamate to release 3-bromo-2-(4-carbamimidoylphenyl)-1H-indole-6-carboxamidine at 0.8 uM incubated for 3 hrs by fluorescence based analysis; assay type: physicochemical; conditions: buffer, pH 7.4, 3 h
[18] = Drug localization in nucleus of human MCF7 cells assessed as increase in cyan fluorescence at 3 uM incubated for 1 hr by DAPI filter based analysis; assay type: ADME, subcellular; conditions: mcf7, 1 h
MCF7 [19] = test: Induction of DNA damage in human MCF7 cells assessed as double strand breaks by measuring pink foci formation in nucleus at 3 uM incubated for 2 hrs followed by irradiation with 8 J/cm^2 UV irradiation for 5 mins by gammaH2A.X antibody/Alexa 488/DAPI staining based fluorescence analysis; assay type: functional, cell-based
Procedure, shortened: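 MCF7 cells treated with compound at 3 μM, then illuminated with 480 nm (15 min, 2.3 J cm⁻²) plus UV (5 min, 8.0 J cm⁻²), or with UV alone. Left 2 h, fixed, stained with Alexa 488-tagged γH2AX antibody and DAPI counterstain. Nuclear foci imaged.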

MCF7 [20] = test: Photocytotoxicity against human MCF7 cells assessed as reduction in cell viability incubated for 1 hr followed by washout and irradiation with 8 J/cm^2 UV irradiation for 5 mins and measured after 24 hrs by MTT assay
[21] = Drug uptake in human MCF7 cells cultured as […] spheroids assessed as increase in green fluorescence in nuclear background at 10 uM incubated overnight under dark condition by DAPI filter based fluorescence analysis; assay type: ADME, cell-based; conditions: mcf7, 10 µM
MCF7 [22] = test: Photocytotoxicity against human MCF7 cells assessed as reduction in cell viability incubated for 1 hr followed by washout and irradiation with 8 J/cm^2 UV irradiation for 5 mins and measured after 24 hrs by MTT assay; assay type: functional; conditions: MCF7, light or radiation study; procedure, shortened: as §3

- fold change (FC) (Calf thymus DNA [1]): 4
- Drug uptake [2]: Active
SMILES: COC(=O)/N=C(/N)c1ccc2c(Br)c(-c3ccc(C(=N)N)cc3)[nH]c2c1

- Stability [3]: Stable
- Stability [4]: Stable
- fold change (FC) (Calf thymus DNA [1]): 4
- Drug metabolism (MCF7 [7]): Metabolite_Detected
- Stability [13]: Stable
- Stability [17]: Stable
SMILES: CC1=CC(C)=[N+]2C1=C(COC(=O)/N=C(\N)c1ccc(-c3[nH]c4cc(C(=N)N)ccc4c3Br)cc1)c1c(C)cc(C)n1[B-]2(C)C
- Drug metabolism [5]: Metabolite detected
- Activity (MCF7 [6]): Active
- CC50 (MCF7 [8]): 0.6 µM
- Kd (Calf thymus DNA [9]): 10 µM
- Drug metabolism [10]: Metabolite not detected
- CC50 (MCF7 [11]): > 16 µM
- TIME [12]: 0.533 h
- Drug metabolism [14]: Metabolite not detected
- CC50 (MCF7 [15]): 5.8 µM
- Activity [16]: Active

- Drug uptake [18]: Active
- Drug uptake [21]: Active
SMILES: N=C(N)c1ccc(-c2[nH]c3cc(C(=N)N)ccc3c2Br)cc1
- Kd (Calf thymus DNA [9]): 19 µM
- Activity (MCF7 [19]): Active
- CC50 (MCF7 [11]): > 64 µM
- Activity (MCF7 [20]): Active
- CC50 (MCF7 [22]): 7.6 µM
